In the library only some 1.8% were active in any assay of this set; here they are far more common.
TCR CD3 inh: human TCR-CD3 binding inhibition; TAMRA-labeled TCR probe fluorescence, biochemical; inhibition, % at 9.4 µM; 360,000 compounds, 0.37% hits; in the data active means inhibition above about 19%;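 further: recombinant mutant TCR 2C K166C tagged with TAMRA read by polarization; 0% = receptor in buffer alone and 100% = receptor with positive control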
ARNT TACC3 PPI: disruptors of human ARNT/TACC3 interaction | AlphaScreen His-ARNT PAS-B/GST-TACC3 binding, luminescence; TACC3 fragment carries E629A point mutation | inhibition, % at 9.99 µM | 390,000 compounds, 0.66% hits;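 active means mean inhibition of replicates at least 50% and at least half of replicates each reaching 50%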;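 further: 0% = complete ARNT plus TACC3 wells and 100% = ARNT alone without TACC3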
ABHD4 inh: ABHD4 (mouse) inhibition, primary FP screen | inhibition, % at 8.92 µM | 370,000 compounds, 0.54% hits | Q8VD66 | purified mABHD4, FP-Rh probe fluorescence polarization | AID 720543;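 active means inhibition exceeding the mean over every tested compound plus 3 SD, cut at about 30% in these data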;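 further: 0% = plate median of compound wells and 100% = S159A mutant with DMSO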
Target sequence (Q8VD66 whole entry, looked up): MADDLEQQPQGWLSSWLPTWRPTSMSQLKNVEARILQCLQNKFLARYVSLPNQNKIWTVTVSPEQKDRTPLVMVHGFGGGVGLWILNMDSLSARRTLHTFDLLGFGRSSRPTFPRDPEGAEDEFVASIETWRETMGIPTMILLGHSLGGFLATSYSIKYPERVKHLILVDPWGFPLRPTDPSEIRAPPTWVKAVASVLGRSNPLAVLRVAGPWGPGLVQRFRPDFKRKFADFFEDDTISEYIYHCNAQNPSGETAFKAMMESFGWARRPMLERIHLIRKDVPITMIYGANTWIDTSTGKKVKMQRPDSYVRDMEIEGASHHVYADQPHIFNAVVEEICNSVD
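Assay system: Wild-type mouse ABHD4 protein | Medium: HEPES pH 7.0 buffer, 150 mM NaCl, 0.01% Pluronic F-127 | Incubation: Enzyme–compound pre-incubation 45 min, then probe 60 min, both 25 °C | Technique: Fluorescence polarization with parallel and perpendicular emission, 525/598 nm | Evaluation: % inhibition of FP-Rh probe binding versus controls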
SIAE primary: inhibitors of human sialic acid acetylesterase SIAE. Q9HAT2. SIAE FP-Rh probe binding, fluorescence polarization. inhibition, % at 9.66 µM. 370,000 compounds, 0.69% hits;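 active means inhibition above a cutoff: mean of compounds within the control limits plus 3 SD of those, cut at about 17% in these data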;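 further: 0% = plate median of compound wells and 100% = probe without SIAE protein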
HTRA1 inhibitor: blocks human HTRA1 serine peptidase; recombinant HTRA1, FP-rhodamine activity-based probe, fluorescence polarization; inhibition, % at 5.96 µM; 340,000 compounds, 0.5% hits; in the data active means inhibition above about 36%;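 further: 0% = enzyme with DMSO and 100% = wells lacking enzyme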
ABHD4 confirm: ABHD4 (mouse) inhibition, FP confirmation | 1,800 compounds, 55% hits | inhibition, % at 8.92 µM | purified mABHD4, FP-Rh probe fluorescence polarization | shares compounds with ABHD4 inh;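 active means mean inhibition across replicates above the hit cutoff set in the primary screen, cut at about 30% in these data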;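 further: 0% = wild-type ABHD4 with DMSO and 100% = catalytically dead S159A mutant with DMSO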
SIAE inh conf: confirmation of human SIAE inhibitors; AID 1117263; inhibition, % at 9.66 µM; SIAE FP-Rh activity-based probe, fluorescence polarization; shares compounds with SIAE primary; 2,300 compounds, 13% hits;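 active means mean inhibition of the replicates above the hit cutoff set in the primary screen, cut at about 17% in these data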;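 further: 0% = SIAE with DMSO and probe and 100% = probe without SIAE; inhibitors lower polarization as more probe stays unbound to SIAE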
* = called active by the depositor; . = no result given; ! = not confirmed by another sample.

SMILES	TCR CD3 inh	ARNT TACC3 PPI	ABHD4 inh	SIAE primary	HTRA1 inhibitor	ABHD4 confirm	others
COc1ccc(NC(=O)/C=C/c2ccccc2)cn1	-6	-8	3	2	4	.
CCC1OC2(C)OC(=N)C1(C#N)C(C#N)(C#N)C2c1ccccc1 (configuration not stated)	8	0	11	7	12	.
O=[N+]([O-])c1ccc(NN=Cc2ccc(O)cc2O)nc1	1	29	30*	8	20	30*
COc1ccc(S(=O)(=O)Nc2ccc3c(c2)C(=O)N([C@@H](C)CO)C[C@H](C)[C@H](CN(C)C(=O)Nc2ccccc2)OCCCC[C@H](C)O3)cc1	.	-18	.	.	.	.
CCCC#Cc1ccc2c(c1)O[C@@H](CN(C)Cc1cncnc1)[C@H](C)CN([C@@H](C)CO)S2(=O)=O	.	-5	.	.	.	.
Clc1cccc(-c2ccc(-c3nc4ccccn4c3NCc3ccccc3)cc2)c1	0	-3	37*	10	-13	33*
O=C(CN1C(=O)/C(=C2/SC(=S)N(CCS(=O)(=O)O)C2=O)c2ccccc21)Nc1cccc(Br)c1	12	-9	60*	18*	-23	70*	SIAE inh conf=5
C[C@H]1CN([C@@H](C)CO)C(=O)Cc2cc(NS(=O)(=O)c3ccc(Cl)cc3)ccc2O[C@@H]1CN(C)S(=O)(=O)c1ccc(F)cc1	.	5	.	.	.	.
C[C@H](CO)N1C[C@H](C)[C@H](CN(C)CC2CCCCC2)Oc2ccc(NC(=O)Nc3ccc(C(F)(F)F)cc3)cc2CC1=O	.	-15	.	.	.	.
Cc1ccc(OC(=S)Nc2ccc(O)cc2)cc1	18	-1	44*	4	3	0
COc1ccc2nc(-n3c(O)c(C4=c5ccccc5=NC4=O)[nH]c3=S)sc2c1	0	-25	52*	3	30	169*
CCOC(=O)c1cc2c(c(-c3cccc(-c4cccc(OC)c4)c3)n1)[C@H](CCO)N(S(=O)C(C)(C)C)C2 (some centres not stated)	.	-6	.	.	.	.
Cc1cccc(CSc2nnc(-c3ccccn3)n2N)c1	4	45*	36*	-7	0	11
CC1=C([N+](=O)[O-])C(c2cccc(Br)c2)C2=C(N1)c1ccccc1C2=O (configuration not stated)	6	5	30*	28*	14	35*	SIAE inh conf=-2
CCOC(=O)C1=C(C)N=c2s/c(=C\c3ccc(O)c([N+](=O)[O-])c3)c(=O)n2C1c1ccccc1OC (configuration not stated)	-6	-1	37*	4	21	63*
O=C1CC(Nc2ccc(N3CCOCC3)cc2)C(=O)N1CCc1ccccc1 (configuration not stated)	-1	.	33*	17	12	4
CC(C)CC#Cc1cnc2c(c1)C(=O)N([C@H](C)CO)C[C@@H](C)[C@H](CN(C)C(=O)c1ccc3c(c1)OCO3)O2	.	4	.	.	.	.
Cc1ccc(C(=O)NNC2=Nc3cccc4cccc2c34)cc1	-4	.	30*	-2	11	23
C[C@@H]1CN([C@@H](C)CO)C(=O)c2cccc(NC(=O)c3ccc(-c4nccs4)cc3)c2O[C@H]1CN(C)S(=O)(=O)c1ccc(F)cc1	.	-2	.	.	.	.
Cc1ccc(CN2CCN(/N=C/c3ccc(O)c(O)c3)CC2)cc1	6	9	31*	10	32	54*
N#Cc1c(Cl)nsc1NN	-1	20	73*	11	12	28
CC(C)NC(=O)Nc1ccc2c(c1)C(=O)N(C)[C@@H]1CC[C@@H](CC(=O)NCc3ccc(F)cc3)O[C@@H]1CO2	.	19	.	.	.	.
C[C@@H]1CCCCO[C@H](CN(C)Cc2ccccc2)[C@H](C)CN([C@H](C)CO)C(=O)c2cc(NC(=O)Nc3cccc4ccccc34)ccc2O1	.	8	.	.	.	.
COc1ccc(OC)c(NC(=O)Nc2ccc(O)c3ccccc23)c1	-7	1	33*	10	17	41*
CC(=O)c1sc(Nc2nc3cc4c(cc3s2)OCO4)nc1C	3	-7	4	4	2	.
SMILES	TCR CD3 inh	ARNT TACC3 PPI	ABHD4 inh	SIAE primary	HTRA1 inhibitor	ABHD4 confirm	others
O=c1[nH][nH]c2c([N+](=O)[O-])ccc(F)c12	13	.	36*	0	.	34*
O=C(O)c1[nH]c2ccccc2c1C(c1cc(Br)ccc1O)c1c(C(=O)O)[nH]c2ccccc12	9	-4	43*	4	1	47*
CCCCCc1ccc(OCCCC[n+]2ccccc2)c(CCCCC)c1	.	.	.	.	21	.
CCOC(=O)/C=C/C(=O)OCc1csc(CC(=O)Nc2ccccc2C)n1	3	-5	30*	-2	-7	40*
COc1cc2c(oc(=O)c3cc(C)cc(OC)c32)c2c(C3OC(C)C(O)C(C)(O)C3O)ccc(O)c12 (configuration not stated)	5	1	38*	-3	7	14
CCOc1ccc(NS(=O)(=O)c2ccc(Cl)c(N=Nc3c(O)[nH]c(=S)[nH]c3=O)c2)cc1Br	-5	.	39*	8	15	52*
C[C@H](CO)N1C[C@H](C)[C@@H](CN(C)S(=O)(=O)c2ccccc2)OCCCC[C@H](C)Oc2ccc(NS(C)(=O)=O)cc2C1=O	.	-10	.	.	.	.
COc1ccc(NC(=O)C(c2cc3c(cc2[N+](=O)[O-])OCO3)N(C)Cc2ccccc2)cc1 (configuration not stated)	16	3	67*	15	-23	-27
CCN1/C(=C/C=C/c2sc3ccccc3[n+]2CC)Sc2ccccc21	.	15	.	.	-141	.
Cc1csc(=O)n1CC(=O)OCc1nnc(-c2ccc(Cl)cc2)o1	-3	2	36*	1	7	5
COc1ccc(-c2sc3cc4c(cc3c2C#CC2(N)CCCCC2)OCO4)cc1	-1	4	32*	0	-49	30*
O=C(Nc1ccc([N+](=O)[O-])cc1)C(=O)Nc1cccc(C(=O)O)c1	-1	7	30*	-2	0	26
N#C/C(=C(/O)c1ccccc1F)c1nc2cc(C(F)(F)F)ccc2s1	0	-3	11	3	-10	.
CC1=NN(Cc2ccccc2)C(=O)C1C(c1ccc(Cl)cc1)C(C#N)C#N (configuration not stated)	-8	-3	83*	8	33	29
CCOC(=O)c1ccc(N/C=C/C(=O)C(C)(C)C)cc1	-1	4	-6	4	-2	.
CCCC(C(=O)O)N1C(=O)/C(=C2\C(=O)N(C)c3ccccc32)SC1=S (configuration not stated)	1	3	41*	12	3	58*
O=C(NCC[C@@H]1CC[C@H](NS(=O)(=O)Cc2ccccc2)[C@H](CO)O1)C1CCOCC1	.	-4	.	.	.	.
Cc1csc(=O)n1CC(=O)OCC(=O)NCc1ccc(F)cc1	4	-2	-4	-3	1	.

High-throughput results from PubChem BioAssay.
